Active and inactive are the calls of the source. The rule behind the calls is not given here.
Columns and labels:
[1] = Antiproliferative activity in human HuTu 80 cells assessed as cell viability after 72 hrs by MTT assay; type: functional, cell-based, HuTu80
Method in brief: (§1)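 Each line was grown in its own medium: DMEM for HuTu-80, EMEM/NEAA for MCF-7, EMEM/F12 for SKNBE, DMEM/F12 with 5% FBS for T84, Leibovitz's for the SW lines. Cells were seeded, left 24 h, then exposed to graded concentrations for 72 h. MTT was given 2 h, absorbance read at 570 nm. IC50 is 50% absorbance inhibition versus control, from dose-response curves; mean ± SD of ≥3 independent experiments, each in triplicate.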

[2] = tested on: HeLa; assay: Antiproliferative activity in human HeLa cells assessed as cell viability at 10 uM after 48 hrs by MTT assay; type: functional, cell-based
Method in brief: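 HeLa cells were kept in DMEM with 10% FBS at 37 °C, 5% CO2. They were seeded, left 24 h, then given 10 μM compound for 48 h. MTT was added for 2 h at 37 °C, formazan solubilized, absorbance read at 570 nm, and viability compared with control cells.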

[3] = Antiproliferative activity in human SK-N-BE cells assessed as cell viability after 72 hrs by MTT assay; type: functional, cell-based; method in brief: as §1
[4] = Antiproliferative activity in human CCD-841-CoN cells assessed as cell viability at 10 uM after 72 hrs by MTT assay; type: cell-based
Method in brief: (§2)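 Normal cells (CCD841CoN in EMEM/NEAA with 10% FBS; FHs74 in DMEM with 10% FBS, EGF 30 ng/mL, insulin 10 μg/mL) were seeded and grown for 24 h at 37 °C, 5% CO2, then given compound at 10 μM. Viability was read by MTT: 2 h at 37 °C, formazan solubilized, absorbance at 570 nm.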

[5] = target: Tubulin (Sus scrofa, UniProt P02554+P02550); assay: Inhibition of porcine brain tubulin polymerization after 30 mins by spectrophotometry
Method in brief: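 Porcine brain tubulin at 2.5 mg/mL was used in 80 mM PIPES pH 6.9, 1 mM MgCl2, 2 mM EGTA, 10% glycerol, with 1 mM GTP and graded compound (0.2% DMSO vehicle). Turbidity was followed at 340 nm, 37 °C.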

[6] = tested on: T84; assay: Antiproliferative activity in human T84 cells assessed as cell viability after 72 hrs by MTT assay; type: functional, cell-based; method in brief: as §1
[7] = tested on: SW48; assay: Antiproliferative activity in human SW48 cells assessed as cell viability after 72 hrs by MTT assay; type: functional, cell-based; method in brief: as §1
[8] = tested on: SW480; assay: Antiproliferative activity in human SW480 cells assessed as cell viability after 72 hrs by MTT assay; type: functional, cell-based; method in brief: as §1
[9] = tested on: MCF7; assay: Antiproliferative activity in human MCF7 cells assessed as cell viability after 72 hrs by MTT assay; type: functional, cell-based; method in brief: as §1
[10] = tested on: SW-620; assay: Antiproliferative activity in human SW620 cells assessed as cell viability after 72 hrs by MTT assay; type: functional, cell-based; method in brief: as §1
[11] = Antiproliferative activity in human FHs74 cells assessed as cell viability at 10 uM after 72 hrs by MTT assay; type: cell-based; method in brief: as §2
[12] = Antiproliferative activity in human renal cancer cells; type: functional, cell-based; details: Cancer cell lines
[13] = Cell cycle arrest in human HuTu 80 cells assessed as accumulation at sub-G1 phase at 30 nM after 48 hrs by propidium iodide-based flow cytometry (reference value: 3.3 %); details: HuTu80
[14] = target: T1, AMP-activated protein kinase, AMPK (Homo sapiens) (UniProt P54646+O43741+P54619+Q9UGJ0+Q9Y478+Q13131+Q9UGI9); assay: Induction of AMPK-mediated p53 pser15 accumulation in human […] cells at 30 nM after 24 hrs by Western blot analysis; type: cell-based
Method in brief: (§3)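 HuTu-80 cells were exposed to 30 nM compound for 24 h, with 0.1% DMSO as vehicle. pT172-AMPK and pS792-Raptor were blotted from total RIPA extracts with vinculin for loading. pS15-p53 and total p53 were blotted from nuclear extracts with fibrillarin as nuclear control.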

[15] = tested on: HuTu80; assay: Induction of apoptosis in human HuTu 80 cells assessed as PARP cleavage at 30 nM after 24 hrs by Western blot analysis
[16] = tested on: HuTu80; assay: Induction of apoptosis in human HuTu 80 cells assessed as caspase-3 cleavage at 30 nM after 24 hrs by Western blot analysis
[17] = Cell cycle arrest in human HuTu 80 cells assessed as […] at sub-G1 phase at 30 nM after 72 hrs by propidium iodide-based flow cytometry (reference value: 4.3 %); type: functional; parameters: scale not given: the % may be the effect or the level left; details: HuTu80
[18] = tested on: HuTu 18; assay: Effect on AKT phosphorylation at ser473 in human […] cells at 30 nM after 24 hrs by Western blot analysis; type: cell-based
Method in brief: (§4)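 HuTu-80 cells were exposed to 30 nM compound for 24 h, with 0.1% DMSO as vehicle. They were then mock treated or stimulated with 10 μg/mL insulin for 10 min. Total RIPA extracts were probed by Western blot for pS473-Akt and total Akt, with vinculin as loading control.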

[19] = target: T1, AMP-activated protein kinase, AMPK (Homo sapiens); assay: Induction of AMPK phosphorylation at Thr172 residue in human SW48 cells at 30 nM after 16 hrs by Western blot analysis; type: cell-based
Method in brief: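 SW48 cells were exposed to 30 nM compound for 16 h, with 0.1% DMSO as vehicle. Total RIPA lysates (with protease and phosphatase inhibitors) were blotted for pT172-AMPK and total AMPK.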

[20] = Cell cycle arrest in human HuTu 80 cells assessed as accumulation at G2/M phase at 30 nM after 48 to 72 hrs by propidium iodide-based flow cytometry; type: functional; details: HuTu80
Method in brief: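 HuTu-80 cells were exposed to 30 nM compound for 48 and 72 h, with 0.1% DMSO as vehicle. Cells were trypsinized, washed in PBS, fixed in 75% ethanol at 4 °C and stained with propidium iodide. DNA content was measured by flow cytometry.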

[21] = Cell cycle arrest in human HuTu 80 cells assessed as […] at sub-G1 phase at 30 nM by propidium iodide-based flow cytometry; type: functional; details: HuTu80, TDE = time-dependent effect
[22] = tested on: HuTu 18; assay: Effect on AKT phosphorylation at ser473 in insulin-stimulated human […] cells at 30 nM after 24 hrs by Western blot analysis; type: cell-based; method in brief: as §4
[23] = target: T1, AMP-activated protein kinase, AMPK (Homo sapiens); assay: Induction of AMPK-mediated raptor phosphorylation at ser792 residue in human […] cells at 30 nM after 24 hrs by Western blot analysis; type: cell-based; method in brief: as §3
[24] = target: T1, AMP-activated protein kinase, AMPK (Homo sapiens); assay: Induction of AMPK-mediated p53 phosphorylation at ser15 residue in human […] cells at 30 nM after 24 hrs by Western blot analysis; type: cell-based; method in brief: as §3
[25] = target: T1, AMP-activated protein kinase, AMPK (Homo sapiens); assay: Induction of AMPK phosphorylation at Thr172 residue in human […] cells at 30 nM after 24 hrs by Western blot analysis; type: cell-based; method in brief: as §3

COc1ccc([C@@H]2[C@H](O)C(=O)N2c2cc(OC)c(OC)c(OC)c2)cc1O (racemic)
IC50 ([1]; Homo sapiens, HuTu80, 72 h): 28.8 nM
Activity [2]: Active

COc1ccc([C@H]2[C@H](O)C(=O)N2c2cc(OC)c(OC)c(OC)c2)cc1O (stereo in doubt; (+))
IC50 ([3]; sk-n-be): 1.32 nM
Activity [4]: Non-toxic
IC50 [5]: 1610 nM
IC50 ([6]; t84): 20.3 nM
IC50 ([1]; hutu80): 3.05 nM
IC50 ([7]; sw48): 9.81 nM
IC50 ([8]; sw480): 12.5 nM
IC50 ([9]; mcf7): 4.47 nM
IC50 ([10]; sw-620): 3.37 nM
Activity [11]: Non-toxic

COc1ccc([C@H]2[C@H](O)C(=O)N2c2cc(OC)c(OC)c(OC)c2)cc1O (racemic) [listing 1 of 2 here]
IC50 ([3]; sk-n-be): 4.2 nM
IC50 [5]: 3800 nM
IC50 ([6]; t84): 45.4 nM
IC50 ([1]; hutu80): 13.4 nM
IC50 ([7]; Homo sapiens, SW48, 72 h): 15.2 nM
IC50 ([8]; Homo sapiens, SW480, 72 h): 22.1 nM
IC50 ([9]; Homo sapiens, MCF7, 72 h): 6.14 nM
IC50 ([10]; sw-620): 13.6 nM

COc1ccc([C@H]2[C@H](O)C(=O)N2c2cc(OC)cc(OC)c2)cc1 (stereo in doubt; (-))
IC50 ([1]; hutu80): 83.5 nM

COc1ccc([C@H]2[C@H](O)C(=O)N2c2cc(OC)cc(OC)c2)cc1 (racemic) [listing 1 of 2 here]
IC50 ([3]; sk-n-be): 2.25 nM
Activity [4]: Non-toxic
IC50 [5]: 3600 nM
IC50 ([6]; Homo sapiens, T84, 72 h): 5.73 nM
IC50 ([1]; hutu80): 9.05 nM
IC50 ([7]; Homo sapiens, SW48, 72 h): 12.1 nM
IC50 ([8]; Homo sapiens, SW480, 72 h): 24.2 nM
IC50 ([9]; Homo sapiens, MCF7, 72 h): 5.19 nM
IC50 ([10]; Homo sapiens, SW-620, 72 h): 6.6 nM
Activity [11]: Non-toxic

COc1ccc([C@@H]2[C@H](O)C(=O)N2c2cc(OC)cc(OC)c2)cc1 (racemic)
IC50 ([1]; Homo sapiens, HuTu80, 72 h): 125 nM
Activity [2]: Active

COc1ccc([C@@H]2[C@H](O)C(=O)N2c2cc(OC)c(OC)c(OC)c2)cc1[N+](=O)[O-]
IC50 ([1]; Homo sapiens, HuTu80, 72 h): 529 nM
IC50 [12]: 29.2 nM

COc1ccc([C@H]2[C@H](O)C(=O)N2c2cc(OC)c(OC)c(OC)c2)cc1O (stereo in doubt; (-))
IC50 ([1]; hutu80): 590 nM

COc1ccc(/C=C\c2cc(OC)c(OC)c(OC)c2)cc1O [COMBRETASTATIN A4]
IC50 ([3]; Homo sapiens, SK-N-BE, 72 h): 0.58 nM
Activity [13]: 24.6%
IC50 ([6]; Homo sapiens, T84, 72 h): 23.4 nM
IC50 ([1]; Homo sapiens, HuTu80, 72 h): 1.37 nM
Activity [14]: Active
IC50 ([7]; Homo sapiens, SW48, 72 h): 3.32 nM
Activity [15]: Active
Activity [16]: Active
IC50 ([8]; Homo sapiens, SW480, 72 h): 3.63 nM
Activity [17]: 34%
IC50 ([9]; Homo sapiens, MCF7, 72 h): 1.11 nM
Activity [2]: Active
IC50 ([10]; Homo sapiens, SW-620, 72 h): 1.52 nM

COc1ccc([C@@H]2[C@H](O)C(=O)N2c2cc(OC)c(OC)c(OC)c2)cc1N
IC50 ([1]; Homo sapiens, HuTu80, 72 h): 101 nM

COc1ccc([C@H]2[C@H](O)C(=O)N2c2cc(OC)cc(OC)c2)cc1 (racemic) [listing 2 of 2 here]
Activity [13]: 28.5%
Activity [18]: inactive
Activity [14]: Active
Activity [19]: Active
Activity [15]: Active
Activity [20]: Active
Activity [21]: tde
Activity [16]: Active
Activity [22]: inactive
Activity [17]: 35%
Activity [23]: Active
Activity [24]: Active
Activity [2]: Active
Activity [25]: Active

COc1ccc(N2C(=O)[C@@H](O)[C@@H]2c2cc(OC)c(OC)c(OC)c2)cc1O (racemic)
IC50 ([1]; Homo sapiens, HuTu80, 72 h): 406 nM
Activity [2]: Active

COc1ccc(N2C(=O)[C@@H](O)[C@H]2c2cc(OC)c(OC)c(OC)c2)cc1O (racemic)
IC50 ([1]; Homo sapiens, HuTu80, 72 h): 2550 nM
Activity [2]: Active

COc1ccc([C@H]2[C@H](O)C(=O)N2c2cc(OC)c(OC)c(OC)c2)cc1O (racemic) [listing 2 of 2 here]
Activity [13]: 22.9%
Activity [18]: inactive
Activity [14]: Active
Activity [19]: Active
Activity [15]: Active
Activity [20]: Active
Activity [21]: tde
Activity [16]: Active
Activity [22]: inactive
Activity [17]: 32.7%
Activity [23]: Active
Activity [24]: Active
Activity [2]: Active
Activity [25]: Active

COc1ccc([C@H]2[C@H](O)C(=O)N2c2cc(OC)cc(OC)c2)cc1 (stereo in doubt; (+))
IC50 ([3]; sk-n-be): 1.12 nM
IC50 [5]: 1300 nM
IC50 ([6]; t84): 6.77 nM
IC50 ([1]; hutu80): 8.02 nM
IC50 ([7]; sw48): 11.1 nM
IC50 ([8]; sw480): 16.7 nM
IC50 ([9]; mcf7): 4.01 nM
IC50 ([10]; sw-620): 8.58 nM

— ChEMBL document CHEMBL2029329, “Synthesis and biological evaluation of 1,4-diaryl-2-azetidinones as specific anticancer agents: activation of adenosine monophosphate activated protein kinase and induction of apoptosis” (J Med Chem, 2012)
